Source: ChEMBL document CHEMBL1135512 (J Med Chem, 2002)

Experiments:
Plasmodium falciparum [1] = test: Percent reversal against Plasmodium falciparum W2 at 1 uM DEEA; type: functional
[2] = Partition coefficient (logD7.0); type: physicochemical; details: octanol/water, pH 7; read-out: logD
Plasmodium falciparum [3] = test: In vitro inhibitory activity against multidrug-resistant Plasmodium falciparum W2 Indochina; type: functional, organism-based; details: Plasmodium falciparum
Method in brief: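 Clone W2 (Indochina), sorbitol-synchronized, was grown in RPMI 1640 with 10% human serum, 25 mM HEPES and 25 mM NaHCO3, at final parasitemia 0.5% and hematocrit 1.5%. The drug was present for 48 h at 37 °C under 10% O2/6% CO2/84% N2. Growth was read as 3H-hypoxanthine uptake (1 μCi/well). IC50 came from nonlinear regression of log-dose/response as the geometric mean with 95% CI.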

[4] = Cytotoxicity against Chinese hamster ovary cells; type: cell-based, Cricetulus griseus
Method in brief: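 Cells were then exposed to graded drug concentrations for 48 h at 37 °C, 5% CO2. MTT (1 mg/mL in PBS) was added for 3 h, and formazan was dissolved in DMSO and read at 570/630 nm. IC50 came from nonlinear regression versus drug-free wells.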

Plasmodium falciparum [5] = test: Accumulation coefficient of chloroquine at 1 uM-10 uM of DEEA against Plasmodium falciparum W2; type: functional
Method in brief: (§1)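 W2 infected erythrocytes were suspended in RPMI 1640 with 25 mM HEPES and 25 mM NaHCO3 (2% parasitemia, 2% hematocrit). They were mixed over silicone oil with buffer holding [3H]CQ (26 Ci/mmol) plus DEEA at 1 or 10 μM. Incubation was 1 h at 37 °C under 10% O2/6% CO2/84% N2, followed by 1 min centrifugation. Ratio = parasite [3H]CQ (infected minus uninfected cells) / same-volume buffer.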

[6] = Partition coefficient (logP); type: physicochemical; details: octanol/water; read-out: logP
[7] = In vitro hemolytic concentration on uninfected erythrocytes.; type: functional, Homo sapiens
Method in brief: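 Washed A+ human erythrocytes were held at 1.5% hematocrit in RPMI 1640 with 10% human serum, 25 mM HEPES and 25 mM NaHCO3. Drug (2 mM to 1 μM final, triplicate) was added for 42 h at 37 °C under 10% O2/6% CO2. Released hemoglobin in supernatant was measured with TMB/H2O2 at 455 nm. HC50 is relative to 5% saponin lysis, by nonlinear regression.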

Plasmodium falciparum [8] = test: Concentration required to reduce chloroquine IC50 by 50%; type: functional, organism-based; details: Plasmodium falciparum
Method in brief: (§2)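 Synergy isotopic microtest on sorbitol-synchronized W2 (Indochina) and 3D7 in RPMI 1640 with 10% human serum, HEPES/NaHCO3, parasitemia 0.5%, hematocrit 1.5%. CQ was combined with subinhibitory fixed DEEA concentrations, and 3H-hypoxanthine was added for 48 h at 37 °C under 10% O2/6% CO2/84% N2. Reversal IC50 is the DEEA concentration halving CQ IC50, found by nonlinear regression of log-dose/IC50.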

Plasmodium falciparum [9] = test: Accumulation coefficient of chloroquine at 1 uM-10 uM of DEEA against Plasmodium falciparum W2; Range is from 14-56; type: functional; method in brief: as §1
[10] = Dissociation constant (pKa); type: physicochemical
Plasmodium falciparum [11] = test: Accumulation coefficient of chloroquine at 1 uM-10 uM of DEEA against Plasmodium falciparum W2; Range is from 50-66; type: functional; method in brief: as §1
Plasmodium falciparum [12] = test: Accumulation coefficient of chloroquine at 1 uM-10 uM of DEEA against Plasmodium falciparum W2;Range is from 16-25; type: functional; method in brief: as §1
Plasmodium falciparum [13] = test: Accumulation coefficient of chloroquine at 1 uM-10 uM of DEEA against Plasmodium falciparum W2; Range is from 23-30; type: functional
Plasmodium falciparum [14] = test: Concentration required to reduce chloroquine IC50 by 50%; Antagonist; type: functional, organism-based; method in brief: as §2
Plasmodium falciparum [15] = test: Accumulation coefficient of chloroquine at 1 uM-10 uM of DEEA against Plasmodium falciparum W2; Range is from 61-242; type: functional; method in brief: as §1
Plasmodium falciparum [16] = test: Accumulation coefficient of chloroquine at 1 uM-10 uM of DEEA against Plasmodium falciparum W2; Range is from 22-29; type: functional; method in brief: as §1

SMILES | Reversal (Plasmodium falciparum [1]) | logD [2] | IC50 (Plasmodium falciparum [3]) | Cytotoxicity [4] | Accumulation coefficient (Plasmodium falciparum [5]) | logP [6] | HC50 [7] | IC50 (Plasmodium falciparum [8]) | Accumulation coefficient (Plasmodium falciparum [9]) | pKa [10] | Accumulation coefficient (Plasmodium falciparum [11]) | Accumulation coefficient (Plasmodium falciparum [12]) | Accumulation coefficient (Plasmodium falciparum [13]) | IC50 (Plasmodium falciparum [14]) | Accumulation coefficient (Plasmodium falciparum [15]) | Accumulation coefficient (Plasmodium falciparum [16])
O=C(NCc1ccccc1)C1=CC2c3ccccc3C1c1ccccc12 | 0% | 4.41 | 50 µM | > 2000 µM | 46 | 4.41 | >2000 µM | 23 µM | – | – | – | – | – | – | – | –
CC1C2c3ccccc3C(c3ccccc32)C1C[N+](C)(C)C.[I-] (stereo not given) | 37% | 1.32 | 16 µM | > 2000 µM | 192 | 1.32 | >2000 µM | 3.5 µM | – | – | – | – | – | – | – | –
CN(C)CC1C2c3ccccc3C(c3ccccc32)C1CO (stereo not given) | 66% | 0.96 | 36 µM | > 2000 µM | – | 2.82 | >2000 µM | 0.6 µM | 56 | 8.86 | – | – | – | – | – | –
CNCC1CC2c3ccccc3C1c1ccccc12 (stereo not given) | 80% | 0.63 | 8 µM | 515 µM | 210 | 3.66 | 1090 µM | 0.3 µM | – | 10.2 | – | – | – | – | – | –
CN(C)CC1C2c3ccccc3C(c3ccccc32)C1COC(=O)N(C)C (stereo not given) | 25% | 1 | 21 µM | 758 µM | – | 2.99 | 1563 µM | 1.6 µM | – | 8.99 | 66 | – | – | – | – | –
CN(C)C=NC(=O)C1C2c3ccccc3C(c3ccccc32)C1C(=O)N=CN(C)C (stereo not given) | 0% | 1.6 | 33 µM | 820 µM | – | 1.6 | >2000 µM | 30 µM | – | – | – | 25 | – | – | – | –
COC(=O)C1C2c3ccccc3C(c3ccccc32)C1C(=O)N(C)C (stereo not given) | 0% | 2.47 | 32 µM | > 2000 µM | – | 2.47 | >2000 µM | – | – | -1.65 | – | – | 30 | Antagonist | – | –
c1ccc2c(c1)C1c3ccccc3C2C2CNCC12 (stereo not given) | 80% | 0 | 10 µM | 1110 µM | 322 | 2.98 | >2000 µM | 0.2 µM | – | 10.2 | – | – | – | – | – | –
CN(C)CC1=CC2c3ccccc3C1c1ccccc12 | 65% | 2.61 | 4 µM | 1427 µM | 53 | 3.68 | 1630 µM | 0.5 µM | – | 8.04 | – | – | – | – | – | –
CN(C)CC1=C(CN(C)C)C2c3ccccc3C1c1ccccc12 | 55% | 1.26 | 2.5 µM | 920 µM | – | 3.34 | >2000 µM | 0.8 µM | – | 8.66 | – | – | – | – | 242 | –
CN(C)C1CC2c3ccccc3C1c1ccccc12 (stereo not given) | 60% | 2 | 9.3 µM | > 2000 µM | 219 | 3.67 | >2000 µM | 0.8 µM | – | 8.67 | – | – | – | – | – | –
NC(=O)C1C2c3ccccc3C(c3ccccc32)C1C(N)=O (stereo not given) | 0% | 0.86 | 44 µM | > 2000 µM | – | 0.86 | >2000 µM | 50 µM | – | -0.96 | – | – | – | – | – | 29
